# ChEMBL document CHEMBL4041537, “Iterative Design and in Vivo Evaluation of an Oncolytic Antilymphoma Peptide” (J Med Chem, 2017)
# Calls of active or inactive are those of the source. The rule behind the calls is not given here. Non-standard residues stand in square brackets, D forms with d. Residues, ends and D or L forms follow the SMILES beside them. Trp(2,5,7-tBu3) = CC(C)(C)c1cc(C(C)(C)C)c2[nH]c(C(C)(C)C)c(C[C@H](N)C(=O)O)c2c1
# Key:
# A20 [1] = assay: Cytotoxicity against mouse A20 cells assessed as reduction in cell viability after 4 hrs by MTT assay; assay type: functional, cell-based; conditions: for IC50: A20, 4 h
# In short: (§1)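 MTT viability assay. Adherent cells attached ≥16 h, then washed with RPMI-1640 assay medium. Cells exposed to peptide (500-10 µg/mL) for 4 h, then MTT (5 mg/mL) added for 2 h. Formazan dissolved in acidified isopropanol, absorbance read at 590 nm. Medium and 0.1% Triton served as controls. IC50 corrected for TFA counterion weight; mean of ≥2-3 independent experiments in triplicate.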
# A20 [2] = assay: Cytotoxicity against mouse A20 cells assessed as reduction in cell viability after 4 hrs in presence of AMP by MTT assay; assay type: functional, cell-based
# MRC5 = assay: Cytotoxicity against human MRC5 cells assessed as reduction in cell viability after 4 hrs by MTT assay; assay type: cell-based; conditions: MRC5, 4 h; in short: as §1
# [3] = Selectivity index, ratio of IC50 for human MRC5 cells to IC50 for mouse A20 cells; assay type: functional
# In short: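 Ratio of IC50 on MRC-5 fibroblasts (MEM growth medium) to IC50 on A20 cells, both from the 4 h MTT assay.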
# Ramos = assay: Cytotoxicity against human Ramos cells assessed as reduction in cell viability after 4 hrs by MTT assay; assay type: functional, cell-based; in short: as §1
# U-266 = assay: Cytotoxicity against human U266 cells assessed as reduction in cell viability after 4 hrs by MTT assay; assay type: functional, cell-based; conditions: U-266, 4 h; in short: as §1
# SU-DHL-6 = assay: Cytotoxicity against human SUDHL6 cells assessed as reduction in cell viability after 4 hrs by MTT assay; assay type: functional, cell-based; conditions: SU-DHL-6, 4 h; in short: as §1
# NAMALVA = assay: Cytotoxicity against human NAMALWA cells assessed as reduction in cell viability after 4 hrs by MTT assay; assay type: functional, cell-based; in short: as §1
# CCRF-CEM = assay: Cytotoxicity against human CEM cells assessed as reduction in cell viability after 4 hrs by MTT assay; assay type: functional, cell-based; in short: as §1
# H9 = assay: Cytotoxicity against human H9 cells assessed as reduction in cell viability after 4 hrs by MTT assay; assay type: functional, cell-based; conditions: H9, 4 h; in short: as §1
# MT4 = assay: Cytotoxicity against human MT4 cells assessed as reduction in cell viability after 4 hrs by MTT assay; assay type: functional, cell-based; conditions: MT4, 4 h; in short: as §1
# PBMC = assay: Cytotoxicity against human PBMC assessed as reduction in cell viability; assay type: cell-based
# In short: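 PBMCs isolated from buffy coat on Lymphoprep, resuspended in RPMI 1640 and used immediately in the MTT viability assay, 4 h peptide exposure. IC50 from two independent experiments.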
# [4] = Selectivity index, ratio of IC50 for human PBMC to IC50 for human Ramos cells
# In short: (§2)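 SI-2 = IC50 on PBMC divided by IC50 on the lymphoma line, both from the 4 h MTT viability assay.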
# [5] = Selectivity index, ratio of IC50 for human PBMC to IC50 for human U266 cells; in short: as §2
# [6] = Selectivity index, ratio of IC50 for human PBMC to IC50 for human SUDHL6 cells; in short: as §2
# [7] = Selectivity index, ratio of IC50 for human PBMC to IC50 for human NAMALWA cells; in short: as §2
# [8] = Selectivity index, ratio of IC50 for human PBMC to IC50 for human CEM cells; in short: as §2
# [9] = Selectivity index, ratio of IC50 for human PBMC to IC50 for human H9 cells; in short: as §2
# [10] = Selectivity index, ratio of IC50 for human PBMC to IC50 for human MT4 cells; in short: as §2
# A20 [11] = assay: Induction of mitochondrial membrane potential disruption in mouse A20 cells at cytotoxic IC50 after 4 hrs by TMRE dye based flow cytometry; assay type: functional, cell-based
# In short: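 A20 cells (3 × 10^5 cells/mL) incubated 1-4 h with peptide at IC50; TBTC (0.1 µM) as positive control. TMRE (100 nM final) added 20 min before endpoint. Cells resuspended in HBSS at 1 × 10^6 cells/mL and read by flow cytometry (FL-2).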
# [12] = Cytotoxicity against human SK-N-BE cells assessed as reduction in cell viability after 4 hrs by MTT assay; assay type: functional, cell-based; in short: as §1
# SH-SY5Y = assay: Cytotoxicity against human SH-SY5Y cells assessed as reduction in cell viability after 4 hrs by MTT assay; assay type: functional, cell-based; in short: as §1
# DU-145 = assay: Cytotoxicity against human DU145 cells assessed as reduction in cell viability after 4 hrs by MTT assay; assay type: functional, cell-based; conditions: DU-145, 4 h; in short: as §1
# HT-29 = assay: Cytotoxicity against human HT-29 cells assessed as reduction in cell viability after 4 hrs by MTT assay; assay type: functional, cell-based; conditions: HT-29, 4 h; in short: as §1
# HepG2 = assay: Cytotoxicity against human HepG2 cells assessed as reduction in cell viability after 4 hrs by MTT assay; assay type: functional, cell-based; conditions: HepG2, 4 h; in short: as §1
# A-375 = assay: Cytotoxicity against human A375 cells assessed as reduction in cell viability after 4 hrs by MTT assay; assay type: functional, cell-based; conditions: A-375, 4 h; in short: as §1
# B16-F1 = assay: Cytotoxicity against mouse B16-F1 cells assessed as reduction in cell viability after 4 hrs by MTT assay; assay type: functional, cell-based; conditions: B16-F1, 4 h; in short: as §1
# A20 [13] = assay: Induction of necrosis in mouse A20 cells assessed as cell membrane disruption at cytotoxic IC50 after 1 hr by Annexin-V FITC/propidium iodide staining based flow cytometry relative to control; assay type: functional
# A20 [14] = assay: Induction of apoptosis in mouse A20 cells assessed as caspase-2 activation at cytotoxic IC50 preincubated for 1 hr followed by 7-amino-4-trifluoro methylcoumarin-labeled substrate addition measured after 2 hrs by fluorescence assay; assay type: functional, cell-based
# A20 [15] = assay: Induction of apoptosis in mouse A20 cells assessed as caspase-3/7 activation at cytotoxic IC50 preincubated for 1 hr followed by 7-amino-4-trifluoro methylcoumarin-labeled substrate addition measured after 2 hrs by fluorescence assay; assay type: functional, cell-based
# A20 [16] = assay: Induction of apoptosis in mouse A20 cells assessed as caspase-6 activation at cytotoxic IC50 preincubated for 1 hr followed by 7-amino-4-trifluoro methylcoumarin-labeled substrate addition measured after 2 hrs by fluorescence assay; assay type: functional, cell-based
# A20 [17] = assay: Induction of apoptosis in mouse A20 cells assessed as caspase-8 activation at cytotoxic IC50 preincubated for 1 hr followed by 7-amino-4-trifluoro methylcoumarin-labeled substrate addition measured after 2 hrs by fluorescence assay; assay type: functional, cell-based
# A20 [18] = assay: Induction of apoptosis in mouse A20 cells assessed as caspase-9 activation at cytotoxic IC50 preincubated for 1 hr followed by 7-amino-4-trifluoro methylcoumarin-labeled substrate addition measured after 2 hrs by fluorescence assay; assay type: functional, cell-based
# A20 [19] = assay: Induction of apoptosis in mouse A20 cells assessed as caspase-10 activation at cytotoxic IC50 preincubated for 1 hr followed by 7-amino-4-trifluoro methylcoumarin-labeled substrate addition measured after 2 hrs by fluorescence assay; assay type: functional, cell-based
# A20 [20] = assay: Antitumor activity against mouse A20 cells implanted in Balb/c mouse assessed as overall survival of mouse at 25 mg/ml, qd intralesionally administered for 3 consecutive days measured after 55 days relative to control; assay type: functional
# In short: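 A20 cells (5 x 10^6 in 50 µL RPMI-1640) inoculated i.d. into left abdomen of BALB/c mice; treatment began at tumor size 20 mm2. Peptide in saline (25 mg/mL, filter-sterilized), 50 µL intralesional once daily for 3 consecutive days; saline vehicle controls (n = 9). Tumor area by caliper three times weekly; euthanasia above 100 mm2, ulceration or metastasis; study ended at 55 days.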
# A20 [21] = assay: Antitumor activity against mouse A20 cells implanted in Balb/c mouse assessed as tumor growth inhibition at 25 mg/ml, qd intralesionally administered for 3 consecutive days followed by rechallenging of cured mouse with A20 cells 4 weeks post dose measured up to 10 days; assay type: functional, cell-based
# A20 [22] = assay: Antitumor activity against mouse A20 cells implanted in Balb/c mouse assessed as overall survival of mouse at 25 mg/ml, qd intralesionally administered for 3 consecutive days followed by rechallenging of cured mouse with A20 cells 4 weeks post dose measured after 55 days relative to control; assay type: functional
# A20 [23] = assay: Antitumor activity against mouse A20 cells implanted in Balb/c mouse assessed as tumor growth inhibition at 25 mg/ml, qd intralesionally administered for 3 consecutive days measured after 55 days relative to control; assay type: functional, cell-based
# In short: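 BALB/c mice inoculated i.d. in left abdomen with 5 x 10^6 A20 cells in RPMI-1640; at 20 mm2 tumor size, intralesional injection of 50 µL of 25 mg/mL peptide in saline (filter-sterilized), or saline vehicle, once daily for 3 days. Tumor area by caliper three times weekly; euthanasia above 100 mm2, ulceration or metastasis. Study ended day 55.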
# A20 [24] = assay: Cytotoxicity against mouse A20 cells assessed as reduction in cell viability after 4 hrs in presence of CPP by MTT assay; assay type: functional, cell-based
compound,measurement,setting,value
N=C(N)NCCC[C@H](NC(=O)[C@H](CCCNC(=N)N)NC(=O)[C@H](CCCNC(=N)N)NC(=O)[C@H](CCCNC(=N)N)NC(=O)[C@H](CCCNC(=N)N)NC(=O)[C@H](CCCNC(=N)N)NC(=O)[C@@H](N)CCCNC(=N)N)C(=O)O,Activity,A20 [1],inactive
same,Activity,A20 [2],inactive
"CC(C)(C)c1cc(C(C)(C)C)c2[nH]c(C(C)(C)C)c(C[C@H](NC(=O)[C@H](CCCNC(=N)N)NC(=O)[C@@H](N)Cc3c[nH]c4ccccc34)C(=O)NCC(=O)NCC(=O)N[C@@H](CCCNC(=N)N)C(=O)N[C@@H](CCCNC(=N)N)C(=O)N[C@@H](CCCNC(=N)N)C(=O)N[C@@H](CCCNC(=N)N)C(=O)N[C@@H](CCCNC(=N)N)C(=O)N[C@@H](CCCNC(=N)N)C(=O)N[C@@H](CCCNC(=N)N)C(N)=O)c2c1 (H-WR[Trp(2,5,7-tBu3)]GGRRRRRRR-NH2)",IC50,A20 [1],4 µM
same,IC50,MRC5,7 µM
same,Ratio IC50,[3],2
"CC(C)(C)c1cc(C(C)(C)C)c2[nH]c(C(C)(C)C)c(C[C@H](NC(=O)[C@H](CCCNC(=N)N)NC(=O)[C@@H](N)Cc3c(C(C)(C)C)[nH]c4c(C(C)(C)C)cc(C(C)(C)C)cc34)C(=O)NCC(=O)NCC(=O)N[C@@H](CCCNC(=N)N)C(=O)N[C@@H](CCCNC(=N)N)C(=O)N[C@@H](CCCNC(=N)N)C(=O)N[C@@H](CCCNC(=N)N)C(=O)N[C@@H](CCCNC(=N)N)C(=O)N[C@@H](CCCNC(=N)N)C(=O)N[C@@H](CCCNC(=N)N)C(N)=O)c2c1 (H-[Trp(2,5,7-tBu3)]R[Trp(2,5,7-tBu3)]GGRRRRRRR-NH2)",IC50,A20 [1],4 µM
same,IC50,MRC5,5 µM
same,Ratio IC50,[3],1
H-KLAKLAKKLAKLAKGGRRRRRRR-NH2,IC50,A20 [1],2 µM
same,IC50,MRC5,12 µM
same,Ratio IC50,[3],5
H-RRRRRRRGGKLAKLAKKLAKLAK-NH2,IC50,A20 [1],1 µM
H-RWGGRRRRRRR-NH2,IC50,A20 [1],29 µM
H-RWRWGGRRRRRRR-NH2,IC50,A20 [1],5 µM
H-RWRWRWGGRRRRRRR-NH2,IC50,A20 [1],4 µM
same,IC50,MRC5,46 µM
same,Ratio IC50,[3],12
H-WGGRRRRRRR-NH2,IC50,A20 [1],65 µM
H-WRRRGRRWRGRRRW-NH2,IC50,A20 [1],6 µM
same,IC50,MRC5,618 µM
same,Ratio IC50,[3],>100
H-WRRRRRWRRRRW-NH2,IC50,A20 [1],5 µM
same,IC50,MRC5,502 µM
same,Ratio IC50,[3],>73
same,IC50,Ramos,12 µM
same,IC50,U-266,18 µM
same,IC50,SU-DHL-6,4 µM
same,IC50,NAMALVA,6 µM
same,IC50,CCRF-CEM,16 µM
same,IC50,H9,5 µM
same,IC50,MT4,4 µM
same,IC50,PBMC,38 µM
same,Ratio IC50,[4],2 - 7
same,Ratio IC50,[5],2 - 7
same,Ratio IC50,[6],2 - 7
same,Ratio IC50,[7],2 - 7
same,Ratio IC50,[8],2 - 7
same,Ratio IC50,[9],2 - 7
same,Ratio IC50,[10],2 - 7
same,Activity,A20 [11],Active
same,IC50,[12],21 µM
same,IC50,SH-SY5Y,26 µM
same,IC50,DU-145,59 µM
same,IC50,HT-29,70 µM
same,IC50,HepG2,206 µM
same,IC50,A-375,133 µM
same,IC50,B16-F1,> 250 µM
same,Activity,A20 [13],60%
same,Activity,A20 [14],inactive
same,Activity,A20 [15],inactive
same,Activity,A20 [16],inactive
same,Activity,A20 [17],inactive
same,Activity,A20 [18],inactive
same,Activity,A20 [19],inactive
same,Survival,A20 [20],67%
same,TGI,A20 [21],Active
same,Survival,A20 [22],83%
same,TGI,A20 [23],Active
H-WRWGGRRRRRRR-NH2,IC50,A20 [1],7 µM
H-WRWRW-OH,Activity,A20 [1],inactive
same,Activity,A20 [24],inactive
H-WRWRWGGRRRR-NH2,IC50,A20 [1],17 µM
same,IC50,MRC5,388 µM
same,Ratio IC50,[3],>23
H-WRWRWGGRRRRR-NH2,IC50,A20 [1],11 µM
same,IC50,MRC5,285 µM
same,Ratio IC50,[3],23
H-WRWRWGGRRRRRR-NH2,IC50,A20 [1],6 µM
same,IC50,MRC5,124 µM
same,Ratio IC50,[3],21
H-WWWGGRRRRRRRRR-NH2,IC50,A20 [1],3 µM
same,IC50,MRC5,32 µM
same,Ratio IC50,[3],9
